Laboratory results: ChEMBL document CHEMBL4689842, “EUbOPEN Chemogenomics Library wave 1” (2021)
Where “and” joins values, the source holds several entries; their conditions need not be identical. Identical values can stand only once.

System: Fibroblast
Test: Multiplex assay against human fibroblast
Type: toxicity, cell-based
Settings: 10 µM, compound concentration 10 uM
Summary of the method: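 Values for tubulin, mitochondrial-mass and membrane-permeability phenotypes are per cents of cells with healthy nuclei. These cells were identified by CellPathfinder machine-learning gating of live cells that had been stained at seeding with Hoechst33342, BioTracker Green Microtubule Cytoskeleton Dye, MitoTracker Red and Annexin V Alexa Fluor 680 and imaged on a CQ1 microscope at 37°C and 5% CO2 after compound addition. The gating first set Hoechst high-intensity objects apart from normal cells, then split normal cells into healthy, pyknosed or fragmented nuclei, and pyknosed cells into mitotic or apoptotic.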

For `CN1CCN(C(=O)C(C)(C)c2ccc(C(=O)Nc3cn4cc(-c5ccncc5)ccc4n3)cc2)CC1` [T3-CLK], the “Population Apoptotic (%)” value (12 h, replicate 1) was 65% and 61% and 86%, the “Population Fragmented Nuclei (%)” value (12 h, replicate 1) was 35% and 22% and the “Population Healthy Nuclei (%)” value (12 h, replicate 1) was 48% and 50% and 64%. The “Population Hoechst High Intensity Objects (%)” value (12 h, replicate 1) was 12% and 17%, the “Population Mitochondria Different-Phenotype (%)” value (12 h, replicate 1) was 6% and the “Population Mitotic Cells (%)” value (12 h, replicate 1) was 35% and 38% and 13%. For the same compound, the “Population Normal (%)” value (12 h, replicate 1) was 87% and 82%, the “Population Pyknosed Nuclei (%)” value (12 h, replicate 1) was 15% and 14% and 13% and the “Total Cell Count” value (12 h, replicate 1) was 145 and 330 and 306. The “Population Membrane Permeable-Phenotype (%)” value (12 h, replicate 2) was 31% and 20% and 21%, the “Population Normal (%)” value (12 h, replicate 2) was 73% and 49% and 92% and the “Population Pyknosed Nuclei (%)” value (12 h, replicate 2) was 6% and 9% and 11%. The “Population Tubulin-Different-Phenotype (%)” value (12 h, replicate 2) was 44% and 60% and 94%, the “Total Cell Count” value (12 h, replicate 2) was 87 and 63 and 57 and the “Population Apoptotic (%)” value (24 h, replicate 1) was 69% and 55% and 80%. The “Population Fragmented Nuclei (%)” value (24 h, replicate 1) was 37% and 35% and 18%, the “Population Healthy Nuclei (%)” value (24 h, replicate 1) was 48% and 45% and 67% and the “Population Hoechst High Intensity Objects (%)” value (24 h, replicate 1) was 18% and 11% and 13%. The “Population Mitotic Cells (%)” value (24 h, replicate 1) was 30% and 44% and 20%, the “Population Normal (%)” value (24 h, replicate 1) was 81% and 88% and 86% and the “Population Pyknosed Nuclei (%)” value (24 h, replicate 1) was 13% and 19%. For the same compound, the “Total Cell Count” value (24 h, replicate 1) was 335 and 161 and 296, the “Population Membrane Permeable-Phenotype (%)” value (24 h, replicate 2) was 33% and 17% and the “Population Normal (%)” value (24 h, replicate 2) was 58% and 90% and 61%. The “Population Pyknosed Nuclei (%)” value (24 h, replicate 2) was 9% and 11% and 6%, the “Population Tubulin-Different-Phenotype (%)” value (24 h, replicate 2) was 33% and 88% and 50% and the “Total Cell Count” value (24 h, replicate 2) was 53 and 57 and 76. The “Population Apoptotic (%)” value (48 h, replicate 1) was 52%, the “Population Fragmented Nuclei (%)” value (48 h, replicate 1) was 52% and the “Population Healthy Nuclei (%)” value (48 h, replicate 1) was 32%. The “Population Hoechst High Intensity Objects (%)” value (48 h, replicate 1) was 17%, the “Population Membrane Permeable-Phenotype (%)” value (48 h, replicate 1) was 32% and the “Population Mitochondria Different-Phenotype (%)” value (48 h, replicate 1) was 20%. For the same compound, the “Population Mitotic Cells (%)” value (48 h, replicate 1) was 47%, the “Population Normal (%)” value (48 h, replicate 1) was 82% and the “Population Pyknosed Nuclei (%)” value (48 h, replicate 1) was 15%. For the same compound, the “Population Tubulin-Different-Phenotype (%)” value (48 h, replicate 1) was 76%, the “Total Cell Count” value (48 h, replicate 1) was 162 and the “Population Apoptotic (%)” value (48 h, replicate 2) was 63%. For the same compound, the “Population Fragmented Nuclei (%)” value (48 h, replicate 2) was 38%, the “Population Healthy Nuclei (%)” value (48 h, replicate 2) was 49% and the “Population Hoechst High Intensity Objects (%)” value (48 h, replicate 2) was 6%. The “Population Membrane Permeable-Phenotype (%)” value (48 h, replicate 2) was 47%, the “Population Mitochondria Different-Phenotype (%)” value (48 h, replicate 2) was 15% and the “Population Mitotic Cells (%)” value (48 h, replicate 2) was 36%. The “Population Normal (%)” value (48 h, replicate 2) was 93%, the “Population Pyknosed Nuclei (%)” value (48 h, replicate 2) was 12% and the “Population Tubulin-Different-Phenotype (%)” value (48 h, replicate 2) was 65%. For the same compound, the “Total Cell Count” value (48 h, replicate 2) was 95.
